This assay deals with S. cerevisiae DeaD BB579, nicotinamide rescue growth, OD615 48 h. Kind of assay: rescue of nicotinamide-suppressed growth of yeast BB579, dose response, yeast lifespan extension project, S. cerevisiae (AID 809). The procedure, abridged:
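System: Saccharomyces cerevisiae DeaD strain BB579, log-phase cells | Buffer or medium: CSMM-D glucose restrictive medium | Timing: 4 h pre-incubation, 48 h exposure at 30 °C | Technique: OD615 absorbance | Evaluation: Culture growth as lifespan proxy | Compound: 0.078–10 µM compound, 0.5% DMSO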

SMILES strings stand for the structures. Active and inactive are the calls of the source.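 How the source made its calls: active means EC50 for reversing nicotinamide-shortened yeast lifespan at or below a set limit; inactive means EC50 above that limit.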 Bounds are passed on as bounds.

As a reminder, the EC50 is the midpoint of the concentration-response curve.

Take `O=C1OC2(CCCCC2)OC(=O)C1=CNc1nc2ccccc2s1`: the EC50 is > 10 µM (inactive). Regarding `c1ccc(-c2cc(N3CCOCC3)nc3ccccc23)cc1`, the EC50 is > 10 µM (inactive). The same measure for `Cc1ccc(C)c(N2CCN(S(=O)(=O)c3c(C)noc3/C=C/N(C)C)CC2)c1`: > 10 µM (inactive); for `O=C(NNC1=Nc2cccc3cccc1c23)c1ccccc1Br`: > 10 µM (inactive); for `Cc1cc(N2C(=O)CC(Cc3ccccc3)C2=O)no1` (configuration not stated): > 10 µM (inactive). In the case of `CCCCCOC(=O)CSc1nc2c(c(=O)[nH]c(=O)n2C)n1CCc1ccccc1` it was > 10 µM (inactive); in that of `C=CCN(CC=C)S(=O)(=O)c1ccc2nc(NC(=O)C(C)C)sc2c1`, > 10 µM (inactive); in that of `CCCn1c(SCC(=O)c2ccc3c(c2)NC(=O)CO3)nc2ccccc21`, > 10 µM (inactive).

Take `CCCCCCC1C(C#N)=C(N)OC2=C1C(=O)CC(C)(C)C2` (configuration not stated): the EC50 was > 10 µM (inactive).

In the case of `CCCCCSc1nc2c(c(=O)[nH]c(=O)n2C)n1C`, the EC50 is > 10 µM (inactive). The same measure for `COc1ccc(/C=C(/C(=O)c2ccc(Cl)cc2Cl)n2cncn2)cc1`: 8.48 µM; for `CCCCN(CCCC)c1ccc(C(=O)c2ccccc2C(=O)O)c(O)c1`: 6.81 µM; for `O=C(Oc1ccc([N+](=O)[O-])cc1)c1ccc2ccccc2n1`: > 10 µM (inactive). In the case of `O=C1c2ccccc2C(=O)N1OCc1ccccc1` it was > 10 µM (inactive); in that of `COc1ccc(C(C)NC(=O)c2ccccc2)cc1` (configuration not stated), > 10 µM (inactive); in that of `O=[N+]([O-])c1cc2oc3c(c2c(C=NCc2ccccc2)c1O)CCCC3`, 2.55 µM. The same measure for `C=CS(=O)(=O)c1ccc(Oc2ccc(S(=O)(=O)C=C)cc2)cc1`: 7.12 µM. Consider `CCOC(=O)/C(=C/c1ccc(OC(=O)c2ccccc2)cc1)C(C)=O`, for which the concentration for a half-maximal effect (EC50) is 4.96 µM. With `CC(=O)c1c(O)cc2n(c1=O)-c1ccc(Cl)cc1C2(C)C`, the EC50 is 7.34 µM.

Consider `Cc1cc(C)n2cc(CSc3nnc(N)s3)nc2n1`, for which the EC50 was > 10 µM (inactive). The same measure for `CCN1C(=O)/C(=C/N(C(C)=O)c2ccccc2)N(c2ccccc2)C1=S`: > 10 µM (inactive); for `Oc1ccc2ccccc2c1C=Nc1ccc(N2CCOCC2)cc1`: > 10 µM (inactive); for `CCOc1ccccc1/C=c1\sc2ncnn2c1=O`: 7.17 µM. With `CCCC(=Nc1ccccc1OC)C1=C(O)CC(c2ccccc2)CC1=O` (configuration not stated), the EC50 is 3.21 µM. In the case of `CCc1ccc(C(=O)CN2C(=O)NC(C)(CCc3ccccc3)C2=O)cc1` (configuration not stated) it was > 10 µM (inactive). As to `CCOc1ccc(/C=C/C(=O)c2c(O)c3ccccc3oc2=O)cc1`, the EC50 is > 10 µM (inactive). In the case of `Cc1c(O)c(S(=O)c2ccccc2)c(=O)n(-c2ccccc2)c1-c1ccccc1` (configuration not stated) it was 4.32 µM.

`COCCn1c(SCC(=O)Nc2ccc(C)cc2)nc2c(oc3ccccc32)c1=O`: the EC50 is > 10 µM (inactive).

With `CCn1cc(C(=O)O)c(=O)c2ccc(C)nc21`, the EC50 was 3.62 µM. In the case of `Oc1ccc(Br)cc1C=Nc1ccc2[nH]ncc2c1`, the EC50 is > 10 µM (inactive). In the case of `Cc1[nH]n(-c2ccccc2)c(=O)c1N=Nc1nccs1` it was 6 µM; in that of `COC(=O)c1cc(=O)n(-c2ccccc2)c(=Nc2ccccc2)s1`, > 10 µM (inactive). In the case of `N#CSCC(=O)N1c2ccccc2CCc2ccccc21` it was 8.69 µM; in that of `Cc1c(NC(=O)C(=O)/C=C(/O)c2ccccc2)c(=O)n(-c2ccccc2)n1C`, 4.95 µM; in that of `CCOC(=O)/C(=C\c1cn(C)c2ccccc12)[N+](=O)[O-]`, 3.11 µM. On to `COC(=O)c1sc2ncn(-n3c(C)ccc3C)c(=O)c2c1C`, for which the EC50 was > 10 µM (inactive).

As for `CN1C(=O)C(Cl)(Cl)C(=O)c2ccccc21`, the EC50 was > 10 µM (inactive). In the case of `Cc1ccc(/C=C2/C(=O)NC(=O)N(CCc3ccc(F)cc3)C2=O)o1` it was > 10 µM (inactive); in that of `O=S(=O)(Nc1nc2ccccc2nc1Cl)c1ccc2ccccc2c1`, 7.25 µM; in that of `COCCN(CCOC)S(=O)(=O)c1ccc(C(=O)Nc2sc3c(c2C(N)=O)CCCCC3)cc1`, > 10 µM (inactive). The same measure for `C=CCn1c(O)c(C(CC)=NCCN2CCOCC2)c(=O)[nH]c1=O`: > 10 µM (inactive); for `CN1OC(c2ccccc2)=C(CO)C1c1ccccc1` (configuration not stated): > 10 µM (inactive); for `C/C(=N\NC(=O)c1ccccc1O)c1c(O)cc(C)oc1=O`: 2.9 µM. The same measure for `COC(=O)C(=O)/C=C(\O)c1ccc(C)cc1`: 5.88 µM; for `Cc1ccc(-c2nc3ccc(Cl)cc3n2OC(=O)N(C)C)cc1`: > 10 µM (inactive).

For the compound `CCn1c(=O)c2c(O)cc(=O)oc2c2ccccc21`, the EC50 is under 0.078 µM. For the compound `COc1ccc(/C=N/NC(=O)c2csc(-n3nc(C)cc3C(F)(F)F)n2)cc1`, the EC50 was > 10 µM (inactive).

Regarding `O=C1c2ccccc2NC(c2cnc3ccccc3n2)N1O` (configuration not stated), the EC50 is 1.42 µM. In the case of `CCCCC1C(=O)CC[C@H]2[C@@H]1CC(=O)[C@@H]2C/C=C\CCCC(=O)O` (some centres not stated) it was 8.1 µM. Turning to `CCOC(=O)C1C(c2cccs2)NC(=O)N(C)C1(O)C(F)(F)F` (configuration not stated), the EC50 is > 10 µM (inactive). In the case of `CC(=O)Oc1oc(-c2ccccc2)nc1C=Nc1ccccc1` it was 5.95 µM; in that of `CCCCCC1CC1C(=O)N/N=C/c1ccc(N(C)C)cc1` (configuration not stated), > 10 µM (inactive). The same measure for `O=C1Nc2ccccc2C12OCC1(CO2)COC2(OC1)C(=O)Nc1ccccc12` (configuration not stated): > 10 µM (inactive).

For the compound `c1cncc(-c2nn[nH]n2)c1`, the EC50 was > 10 µM (inactive).

In the case of `COCCCNc1c2c3c(cccc3[nH]c1=O)C(=O)c1ccccc1-2`, the EC50 is 7.85 µM. In the case of `CCN(CC)Cc1c(O)c(Cl)cc2c(C)c(C)c(=O)oc12` it was > 10 µM (inactive); in that of `CN1C(=O)NC(c2ccc(O)cc2)C(C(=O)c2cccs2)C1(O)C(F)(F)F` (configuration not stated), > 10 µM (inactive). In the case of `O=C(c1ccccc1)c1nc2ccccc2[nH]c1=O` it was > 10 µM (inactive); in that of `O=c1c2ccccc2nc(-c2ccc(Cl)c(Cl)c2)n1O`, > 10 µM (inactive); in that of `O=S(=O)(CCSc1ccccn1)c1nc2ccccc2s1`, 5.84 µM.

With `CCOc1cc(/C=C\[N+](=O)[O-])ccc1OCC(=O)Nc1ccccc1C`, the EC50 is > 10 µM (inactive). Consider `CCCCOC(=O)CSc1nc2c(c(=O)[nH]c(=O)n2C)n1C/C=C(\C)Cl`, for which the EC50 was > 10 µM (inactive).

Regarding `Cc1cc(C)c(NC(=O)/C(=C/c2ccccc2)c2ccccc2)c(C)c1`, the EC50 was > 10 µM (inactive).

`CCOC(=O)c1c(C)oc2c1c(C(c1cccnc1)N1CCCCC1)c(O)c1ccccc12` (configuration not stated): the EC50 is > 10 µM (inactive). Regarding `O=C(Nc1nccs1)c1ccc2c(=O)n3c(nc2c1)CCCCC3`, the EC50 was 7.75 µM.

As for `CCC(=NCCc1c(C)[nH]c2ccc(C)cc12)C1=C(O)CC(c2ccccc2)CC1=O` (configuration not stated), the half-maximal effective concentration (EC50) was 5.08 µM. In the case of `COc1cc(/C=C/C(=O)c2c(O)cc(C)oc2=O)cc(OC)c1O` it was > 10 µM (inactive); in that of `Cc1cccc(N2C(=O)/C(=C\c3ccc(OC(F)F)cc3)c3ccccc3C2=O)c1`, > 10 µM (inactive); in that of `CSc1ccc(S(=O)(=O)NCc2ccc(Cl)cc2Cl)cc1`, > 10 µM (inactive). For the compound `CN=C(SCc1cc2c(cc1Cl)OCO2)c1c(O)n(C)c(=O)n(C)c1=O`, the EC50 was 6.46 µM. On to `CCOC(=O)c1ccc2c(c1)n(CCO)c(C)[n+]2CC`, for which the EC50 is > 10 µM (inactive). `C=C(C)CN(CC)C(=O)COc1ccc(S(=O)(=O)Nc2ccc(OC)cc2)cc1`: the EC50 is > 10 µM (inactive).

Turning to `COc1ccc(-c2cc(N)n(S(=O)(=O)c3c(F)c(F)c(F)c(F)c3F)n2)cc1OC`, the concentration giving a half-maximal response (EC50) was 6.84 µM. On to `O=C(O)c1cccc2c1C(=O)N(C1CCCCC1)C2`, for which the EC50 is 4.22 µM.

`CC(=O)Nc1nc(C)c(Oc2ccccc2)c(=O)[nH]1`: the EC50 is > 10 µM (inactive). In the case of `C[C@]12CC[C@@H](O)C[C@@H]1CC[C@@H]1[C@@H]2CC[C@]2(C)[C@@H](O)CC[C@@H]12` it was > 10 µM (inactive); in that of `O=C(Nc1ccc(Br)cn1)c1cccc(-c2cc3ccccc3oc2=O)c1`, > 10 µM (inactive); in that of `O=C1/C(=C\c2cccnc2)CN(Cc2ccccc2)C/C1=C\c1cccnc1`, 9.63 µM. On to `COn1c(SC2CCCCC2)nc2ccccc2c1=O`, for which the EC50 was 1.14 µM. For the compound `Cc1ccc2nc(-c3ccc(NC(=O)CSc4ccccc4)cc3)[nH]c2c1`, the EC50 is > 10 µM (inactive). In the case of `Cc1ccc(S(=O)(=O)C(C#N)c2nc3ccccc3nc2N2CCCC2)cc1` (configuration not stated) it was > 10 µM (inactive). Regarding `CCCC[n+]1c(-c2ccc(Cl)cc2Cl)csc1Nc1ccccc1`, the EC50 is > 10 µM (inactive). The same measure for `COc1cccc(/C=C2\C(=O)N(c3cccc(C)c3)C(=O)c3ccccc32)c1`: > 10 µM (inactive).

Take `O=C(NCc1ccc(Cl)cc1)c1ccccc1CCc1ccccc1`: the EC50 was 7.94 µM. The same measure for `CC(=O)Nc1c(O)nc(SCc2ccccc2C#N)[nH]c1=O`: > 10 µM (inactive); for `Fc1cccc2sc(Nc3nnc(-c4ccco4)o3)nc12`: 0.24 µM.

Consider `COC(=O)CC1=NN(c2ccccc2)C(=O)/C1=C\c1ccc(OC)cc1`, for which the EC50 is > 10 µM (inactive). On to `CC(C)(C)OC(=O)[C@H]1[C@H](c2ccc([N+](=O)[O-])cc2)C2(C(=O)c3ccccc3C2=O)C2c3ccccc3C=NN21` (some centres not stated), for which the EC50 is 8.16 µM. The same measure for `Cc1c(NC(=O)C(=O)/C=C(\O)c2ccc(Cl)cc2)c(=O)n(-c2ccccc2)n1C`: 3.19 µM; for `COCCOC(=O)/C(=C/c1ccc(OC(=O)c2ccccc2)cc1)C(C)=O`: 4.96 µM. The same measure for `CNC(=S)NC1CC2CCCC(C1)N2Cc1ccco1` (configuration not stated): > 10 µM (inactive); for `O=C(Nc1cccnc1)c1c(O)c2cccc3c2n(c1=O)CC3`: 4.44 µM.

The record behind these values is PubChem BioAssay AID809 (SRMLSC, 2007).
